Assay results taken from ChEMBL document CHEMBL1128337, “Synthesis and cytotoxic activity of 6-vinyl- and 6-ethynyluridine and 8-vinyl-and 8-ethynyladenosine” (J Med Chem, 1995).

Legend:
Assay type in all cases: functional, cell-based
[1] = system: FM3A; assay: Compound was tested for the inhibition of murine mammary carcinoma FM3A cell proliferation; settings: Mus musculus
Outline: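 FM3A cells in Eagle's minimal essential medium with 10% fetal calf serum, 2 mM L-glutamine, 0.075% NaHCO3. Seeded 5 × 10⁴ cells/well (200 μL) with varying compound concentrations and incubated 48 h at 37 °C, humidified CO2 atmosphere. Cell number from Coulter counter. IC50 = concentration reducing viable cells by 50%.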

[2] = system: MOLT-4F; assay: Compound was tested for the inhibition of human T-lymphoblast Molt/4F cell proliferation
Outline: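 Molt/4F cells in RPMI-1640 with 10% fetal calf serum, 2 mM L-glutamine, 0.075% NaHCO3. Plated at 6.25 × 10⁴ cells/well across varying compound concentrations and grown 72 h at 37 °C, humidified CO2 atmosphere. Cells counted with Coulter counter. IC50 = concentration reducing viable cell number by 50%. Means of at least two or three independent experiments.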

[3] = system: MT4; assay: Compound was tested for the inhibition of human T-lymphoblast MT-4 cell proliferation
Outline: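 MT-4 cells grown in RPMI-1640 with 10% fetal calf serum, 2 mM L-glutamine, 0.075% NaHCO3. Seeded at 6.25 × 10⁴ cells/well with varying compound concentrations and cultured 120 h at 37 °C, humidified CO2 atmosphere. Viable cells counted by trypan blue staining under microscope. IC50 = concentration reducing viable cell number by 50%. Means of at least two or three independent experiments.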

[4] = system: L1210; assay: Compound was tested for the inhibition of murine leukemia L1210 cell proliferation; settings: Mus musculus
Outline: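 L1210 cells maintained in Eagle's minimal essential medium with 10% fetal calf serum, 2 mM L-glutamine, 0.075% NaHCO3. Exposed to varying compound concentrations at 5 × 10⁴ cells/well (200 μL) and grown 48 h at 37 °C, humidified CO2 atmosphere. Counted with Coulter counter. IC50 = concentration reducing viable cells by 50%. Means of at least two or three independent experiments.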

IC50 [2] [µM] | IC50 [4] [µM] | SMILES | IC50 [1] [µM] | IC50 [3] [µM]
14 | 21 | C=Cc1cc(=O)[nH]c(=O)n1C1O[C@H](CO)[C@@H](O)[C@H]1O (stereo partly specified) | 24 | 11
> 372 | > 372 | C#Cc1cc(=O)[nH]c(=O)n1C1O[C@H](CO)[C@@H](O)[C@H]1O (stereo partly specified) | > 372 | 286
6.5 | 190 | C=Cc1nc2c(N)ncnc2n1[C@@H]1O[C@H](CO)[C@@H](O)[C@H]1O | 145 | 15
25 | 54 | C#Cc1nc2c(N)ncnc2n1[C@@H]1O[C@H](CO)[C@@H](O)[C@H]1O | 27 | 22
